# Screens: PubChem, several laboratories
# An excerpt weighted towards active compounds, which were near 3.3% of everything screened.
# CendR NRP1 mod: modulators of CendR peptide binding to NRP-1, primary screen, biochemical, fluorescence polarization, uHTS; Neuropilin-1 (Homo sapiens), O14786; inhibition, % at 25 µM; FAM-RPARPAR peptide binding to NRP-1; AID 602438, 2012; 360,000 compounds, 0.85% hits;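 active means inhibition or corrected inhibition above about 18%, plus a signal ratio from 0.5 to 1.5, limit read from the data, passing the limit was not always enough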
# ABCB6 inh MLPCN: ABCB6 transporter inhibitors, primary screen, K562-ABCB6 cells, flow cytometry, MLPCN library. AID 602162, 2011. 360,000 compounds, 0.19% hits. K562-ABCB6 porphyrin accumulation, 1 h; stronger effect = lower value. fluorescence ratio to DMSO, % at 10 µM. ATP-binding cassette sub-family B member 6 (Homo sapiens), Q9NP58;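 active means fluorescence ratio to DMSO below 75%, the collection mean minus 3 SD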;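 further: signal is porphyrin accumulated inside mitochondria; lower ratio means ABCB6 inhibition with less porphyrin fluorescence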
# Target sequence (Q9NP58 whole entry, looked up): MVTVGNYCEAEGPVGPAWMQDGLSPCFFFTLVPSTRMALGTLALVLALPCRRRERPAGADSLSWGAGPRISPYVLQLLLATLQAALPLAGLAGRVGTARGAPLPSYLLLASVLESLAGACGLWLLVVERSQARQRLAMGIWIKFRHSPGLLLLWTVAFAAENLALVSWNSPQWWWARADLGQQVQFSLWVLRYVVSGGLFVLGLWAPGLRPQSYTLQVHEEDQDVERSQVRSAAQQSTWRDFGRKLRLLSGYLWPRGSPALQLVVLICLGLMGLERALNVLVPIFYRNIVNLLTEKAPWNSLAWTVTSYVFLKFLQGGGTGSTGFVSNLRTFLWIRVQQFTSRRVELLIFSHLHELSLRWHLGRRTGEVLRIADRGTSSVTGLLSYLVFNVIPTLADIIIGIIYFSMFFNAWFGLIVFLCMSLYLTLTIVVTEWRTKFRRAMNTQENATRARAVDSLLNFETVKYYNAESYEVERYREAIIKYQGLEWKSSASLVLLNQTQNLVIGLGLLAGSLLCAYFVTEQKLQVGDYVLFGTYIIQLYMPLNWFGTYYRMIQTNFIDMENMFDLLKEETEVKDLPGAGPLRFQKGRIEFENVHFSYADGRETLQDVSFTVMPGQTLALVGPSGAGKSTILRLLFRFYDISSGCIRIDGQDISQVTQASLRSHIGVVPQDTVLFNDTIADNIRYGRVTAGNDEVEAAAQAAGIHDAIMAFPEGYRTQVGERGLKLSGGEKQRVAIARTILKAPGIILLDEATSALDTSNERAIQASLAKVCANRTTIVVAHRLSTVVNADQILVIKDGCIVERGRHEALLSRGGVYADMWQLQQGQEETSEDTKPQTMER
# Arr AP2 block: inhibitors of beta-arrestin/AP2 binding, primary screen, biochemical, GPCR trafficking, flow cytometry; FITC-arrestin peptide / GST-AP2 beads; AP2 beta2 appendage carries R879A mutation; 340,000 compounds, 0.31% hits; beta-arrestin 1 C-terminal peptide binding to AP2 beta2-adaptin appendage (human); AID 504490, 2011; inhibition, % at 10 µM;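 active means inhibition above a set limit, near 3 SD of compounds lacking own fluorescence, cut at about 54% in these data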
#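 system = GST-tagged AP2 beta2-adaptin appendage (R879A) on 4 µm glutathione beads | reagent = FITC-labelled arrestin peptide probe, 50 nM final | schedule = compound with beads 12 min RT, then probe 1 h RT | signal = HyperCyt-sampled flow cytometry, FL1 channel, ex 488/em 535 nm | read-out = percent response from loss of bead-bound FITC fluorescence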
# Exocytosis inh: LAMP-1 surface exposure blockers, TALL-104 cells – cell-based, flow cytometry, MLPCN library, primary screen; TALL-104 LAMP-1 surface exposure; cells stimulated with thapsigargin and PMA; inhibition, % at 10 µM; 360,000 compounds, 0.66% hits; AID 651702, 2012;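 active means inhibition above about 55%, limit read from the data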
# Myeloid diff MLP: induction of myeloid progenitor differentiation, primary screen, cell-based, flow cytometry, MLPCN library. calls only at 10 µM. 360,000 compounds, 1% hits. ER-HoxA9 myeloid progenitors, lysozyme-GFP differentiation;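 active means normalized GFP-positive differentiation at or above the plate's own cutoff, the solvent-only control mean plus 3 SD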;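 further: cells exposed to compound for four days before flow analysis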
# ATG4B inh: ATG4B protease inhibitors, primary screen, biochemical, fluorescence, uHTS. ATG4B cleavage of LC3-PLA2, NBD-HPC fluorescence, 1 h. inhibition, % at 8.33 µM. 340,000 compounds, 0.51% hits. AID 504462, 2011; in the data active means inhibition above about 40%
# Arr-AP2 CP1: inhibitors of arrestin peptide binding to AP2, confirmation, biochemical, cherry pick 1, flow cytometry beads; shares compounds with Arr AP2 block; GST-AP2 beads, FITC arrestin peptide binding; GST-fused beta2-adaptin appendage, R879A mutant; inhibition, % at 10 µM; 1,300 compounds, 2% hits; AID 504908, 2011;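 active means inhibition above a set limit, roughly 3 SD of non-fluorescent compound noise, cut at about 38% in these data; inactive means inhibition at or below that limit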;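 further: loss of bead fluorescence from 50 nM FITC arrestin peptide bound to appendage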
# GST-FITC bead: GST-fluorescein capture on glutathione beads, confirmation, artefact control for arrestin-AP2 inhibitor project, biochemical, cherry pick 1, flow cytometry. 1,300 compounds, 2% hits. inhibition, % at 10 µM. shares compounds with Arr AP2 block. GST-fluorescein binding to GSH beads, fluorescence, counter-screen. AID 588338, 2011;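 active means inhibition above 50%, about 3 SD of the inhibition seen with non-fluorescent compounds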;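 further: fluorescein maleimide labelled GST captured on 4 micron glutathione beads; higher means more loss of bead fluorescence from quenching or blocked binding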
# Numbers stand for hits; n = inactive; u = inconclusive; x = not tested or not shown.
SMILES,CendR NRP1 mod,ABCB6 inh MLPCN,Arr AP2 block,Exocytosis inh,Myeloid diff MLP,ATG4B inh,Arr-AP2 CP1,GST-FITC bead
Cc1ccc(-c2cc(C(F)F)n3ncc(C(=O)N4CCCc5ccccc54)c3n2)cc1,n,n,n,n,n,n,n,n
CCOc1ccccc1OCCC(=O)Nc1ccc2c(c1)OCO2,n,n,n,n,n,n,n,n
CC(C)CN1CCC(=O)N(CCOc2ccccc2)CC1,n,n,56.9,n,n,n,n,n
O=C(N/N=C/c1cccc([N+](=O)[O-])c1)c1cc2ccccc2o1,n,n,106.6,n,n,n,n,n
Cc1cc(C)nc(NC(=O)/C=C/c2cccs2)c1,n,n,n,n,n,n,x,x
Cc1ccc(C)c(Cn2nnc3c(=O)[nH]c(C4CCN(C(=O)c5cccs5)CC4)nc32)c1,n,n,n,n,n,n,x,x
O=C1CC(C(=O)O)C(c2ccccc2)c2ccccc21 (centres undefined),n,n,55.2,n,n,n,n,n
O=C(Nc1ccc(Cl)cc1[N+](=O)[O-])c1ccc2c(c1)OCCO2,n,n,63.2,n,n,n,n,n
O=C(NCC(F)(F)F)N1CCOCC1,n,n,68.1,n,n,n,n,n
CCOC(=O)C1=C(COC(=O)CCOc2ccc(OC)cc2)NC(=O)NC1C (centres undefined),n,n,n,n,n,n,n,n
COc1ccc(NC(=O)Nc2cc3oc4ccccc4c3cc2OC)cc1,n,n,n,n,n,n,n,n
Cc1ccccc1CNC(=O)c1cc(COc2ccc(F)cc2F)on1,n,n,n,n,n,n,x,x
CC(OC(=O)C1CSC2(C)CCC(=O)N12)C(=O)Nc1cccc(C#N)c1 (centres undefined),n,n,n,n,n,n,n,n
O=C(OCc1cn([C@@H]2CN(Cc3cccs3)[C@@H](c3ccc(Cl)cc3)C[C@H]2O)nn1)c1ccccc1,n,n,x,n,n,x,x,x
O=C(O)c1ccc(-n2cccc2/C=N\NC(=O)c2cc3cc(Br)ccc3o2)cc1,n,n,n,n,n,n,x,x
Nc1cc(=O)[nH]c(SCC(=O)N2CCCC2)n1,n,n,n,n,n,n,x,x
O=C(Oc1cncc(Cl)c1)c1ccco1,n,n,n,n,n,n,x,x
O=C1CC(c2ccccc2)c2ccccc21 (centres undefined),n,n,n,n,n,n,x,x
CC(=O)Nc1nnc(S(=O)(=O)N2CCN(c3ccc(Cl)cc3[N+](=O)[O-])CC2)s1,n,n,56,n,n,n,n,n
COc1ccc2sc(N(CCCN(C)C)C(=O)c3ccc(S(=O)(=O)N4CCCC4)cc3)nc2c1,n,n,n,n,n,n,x,x
Cc1ccc(C2(C)NC(=O)N(CC(=O)c3ccc(Cl)s3)C2=O)cc1 (centres undefined),n,n,n,n,n,n,x,x
Cc1ccc(OCCC(=O)Nc2ccc3c(c2)OCCCO3)cc1,n,n,n,n,n,n,n,n
Cc1cccc(CN2CCN(C(C)C(=O)NC(C)c3ccccc3)CC2)c1 (centres undefined),n,n,56,n,n,n,n,n
O=C(Nc1ccccc1Br)C1CCCN1S(=O)(=O)c1cccc2nsnc12 (centres undefined),n,n,n,n,n,n,x,x
CNS(=O)(=O)c1cn(CC(=O)N(C)Cc2ccccc2)cc1S(=O)(=O)NC,n,n,n,n,n,n,x,x
SMILES,CendR NRP1 mod,ABCB6 inh MLPCN,Arr AP2 block,Exocytosis inh,Myeloid diff MLP,ATG4B inh,Arr-AP2 CP1,GST-FITC bead
CC1Cc2ccccc2N1S(=O)(=O)c1cccc(C(=O)NC2CC2)c1 (centres undefined),n,n,89,n,n,n,n,n
CCc1ccc(C(=O)COC(=O)c2cc([N+](=O)[O-])ccc2NCCO)cc1,n,n,56.8,n,n,n,n,n
O=C(C1=C(O)C(=O)N(CCCn2ccnc2)C1c1cccc(Br)c1)c1ccco1 (centres undefined),n,n,55.2,n,n,n,n,n
CCC(=O)c1ccc(OCC(=O)Nc2ccc3c(c2)OCCO3)cc1,n,n,n,n,n,n,n,n
O=C(CS(=O)(=O)c1ccccc1)Nc1ccc(N2CCOCC2)cc1,n,n,60.1,n,n,n,n,n
CCCCCCCCN1C(=O)[C@H](CC(=O)N2CCN(C(=O)C3CC3)CC2)C[C@@]2(C(=O)OCC)CCCC=C12,n,n,x,n,n,x,x,x
O=C(O)c1cc(N/N=C/C=C/c2ccccc2[N+](=O)[O-])ccc1Cl,n,n,n,n,n,n,x,x
NC(=O)C[n+]1cccc(C(=O)Nc2ccccc2)c1,n,n,66,n,n,n,n,n
CCNc1nc(NCC)n2c(SCC(=O)c3ccccc3F)nnc2n1,n,n,n,n,n,n,x,x
CCOc1ccccc1C1CC(=O)Nc2cc(OC)c(OC)cc21 (centres undefined),n,n,n,n,n,n,x,x
COc1cc2c(cc1OC)C(=O)CCS2,31.3,n,74.6,n,n,n,n,n
COc1cc2c(cc1NC(=O)CSc1ccccc1)oc1ccccc12,n,n,n,n,n,n,n,n
Cc1cc(C)cc(N=C2SC(CC(=O)Nc3ccccc3)C(=O)N2CCN2CCOCC2)c1 (centres undefined),n,n,n,n,n,n,x,x
Cc1cccc(NC(=O)c2nc[nH]c2C(=O)N2CCc3ccccc3C2)c1,n,n,n,n,n,n,x,x
C(=N\Nc1nc(-c2ccccc2)cs1)/c1ccco1,n,n,n,n,n,n,x,x
CCc1ccc(OCC(=O)NNCC(=O)Nc2ccc(OC)cc2)cc1,n,n,58.5,n,n,n,n,n
Cc1c(Cl)cccc1NC(=O)Nc1ccccc1C(N)=O,n,n,n,n,u,n,x,x
